# ChEMBL document CHEMBL3817818, “Synthesis and evaluation of fluorescent Pam3Cys peptide conjugates” (Bioorg Med Chem Lett, 2016)
# Calls of active or inactive are those of the source. The rule behind the calls is not given here. Where a SMILES comes first, the peptide text is derived from it. The star is where a group is joined. Propyl(2R-PamO,3-PamO) = CCCCCCCCCCCCCCCC(=O)OC[C@H](C*)OC(=O)CCCCCCCCCCCCCCC; X1 = CCCCCCCCCCCCCCCC(=O)OC[C@@H](C*)OC(=O)CCCCCCCCCCCCCCC; Palmitoyl = CCCCCCCCCCCCCCCC(=O)*
# Experiments:
# [1] = target: Toll-like receptor 2 (Mus musculus) (UniProt Q9QUN7); assay: Agonist activity at TLR2 in H-2b harboring B6 mouse DC assessed as cell maturation by measuring increase in IL-12 p40 production at 0.0625 to 1 uM incubated for 48 hrs by sandwich ELISA
# Chain of Toll-like receptor 2 (Mus musculus) (Q9QUN7 whole entry): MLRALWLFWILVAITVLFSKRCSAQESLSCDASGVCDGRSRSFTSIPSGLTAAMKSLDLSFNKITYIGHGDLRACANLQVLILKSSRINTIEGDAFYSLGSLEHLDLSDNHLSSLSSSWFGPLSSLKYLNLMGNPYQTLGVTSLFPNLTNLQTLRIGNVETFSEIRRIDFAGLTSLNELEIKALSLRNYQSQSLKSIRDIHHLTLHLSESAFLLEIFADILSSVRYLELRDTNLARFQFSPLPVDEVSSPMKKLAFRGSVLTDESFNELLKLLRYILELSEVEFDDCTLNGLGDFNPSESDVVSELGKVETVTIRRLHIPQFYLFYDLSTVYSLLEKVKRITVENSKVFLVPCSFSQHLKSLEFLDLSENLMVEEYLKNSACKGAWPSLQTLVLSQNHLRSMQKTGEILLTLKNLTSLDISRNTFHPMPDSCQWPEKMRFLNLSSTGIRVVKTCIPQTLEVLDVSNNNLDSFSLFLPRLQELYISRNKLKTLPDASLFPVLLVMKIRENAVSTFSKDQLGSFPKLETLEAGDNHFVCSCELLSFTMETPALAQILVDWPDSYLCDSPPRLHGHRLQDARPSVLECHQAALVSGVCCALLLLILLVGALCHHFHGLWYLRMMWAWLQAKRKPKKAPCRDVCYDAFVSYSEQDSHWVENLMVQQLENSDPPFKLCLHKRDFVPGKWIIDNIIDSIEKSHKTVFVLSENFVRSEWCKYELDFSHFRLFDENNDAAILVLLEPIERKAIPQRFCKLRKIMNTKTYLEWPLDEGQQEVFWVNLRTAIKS
# Outline: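 Supernatants were harvested and IL-12 secretion measured by ELISA. Data shown are one representative of three independent experiments.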
# [2] = target: Toll-like receptor 2 (Homo sapiens) (UniProt O60603); assay: Agonist activity at human TLR2 expressed in HEK cells assessed as increase in IL-8 production at 25 to 100 nM incubated for 24 hrs by ELISA; type: cell-based; conditions: HEK293
# Chain of Toll-like receptor 2 (Homo sapiens) (O60603 whole entry): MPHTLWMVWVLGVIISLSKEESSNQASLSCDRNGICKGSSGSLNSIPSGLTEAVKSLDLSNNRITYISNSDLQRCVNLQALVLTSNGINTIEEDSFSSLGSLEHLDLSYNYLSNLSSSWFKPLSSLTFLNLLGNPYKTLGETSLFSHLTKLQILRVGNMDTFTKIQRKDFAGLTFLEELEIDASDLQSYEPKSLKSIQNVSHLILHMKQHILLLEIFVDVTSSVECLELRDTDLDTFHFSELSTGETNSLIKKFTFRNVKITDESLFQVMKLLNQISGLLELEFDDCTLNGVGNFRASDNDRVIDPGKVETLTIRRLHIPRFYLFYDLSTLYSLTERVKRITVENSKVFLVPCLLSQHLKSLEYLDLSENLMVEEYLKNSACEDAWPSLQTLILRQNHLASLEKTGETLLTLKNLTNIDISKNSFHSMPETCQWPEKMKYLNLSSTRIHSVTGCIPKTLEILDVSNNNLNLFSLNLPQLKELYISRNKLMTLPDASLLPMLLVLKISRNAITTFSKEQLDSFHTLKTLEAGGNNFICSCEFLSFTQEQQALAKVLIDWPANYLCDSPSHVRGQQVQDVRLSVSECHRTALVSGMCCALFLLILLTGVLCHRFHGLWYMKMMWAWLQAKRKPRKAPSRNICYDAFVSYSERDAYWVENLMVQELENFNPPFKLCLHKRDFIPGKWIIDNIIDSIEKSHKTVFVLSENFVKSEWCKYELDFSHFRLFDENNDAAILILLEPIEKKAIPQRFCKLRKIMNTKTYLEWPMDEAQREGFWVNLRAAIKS
# Outline: (§1)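 HEK cells transfected with human TLR2 were incubated 24 h with conjugates at 100–25 nM, or with Pam₃CysSK₄ at 100 ng/mL. Receptor activation was read as IL-8 produced in the assay. Error bars are SD.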
# [3] = target: Toll-like receptor 4 (Homo sapiens) (UniProt O00206); assay: Agonist activity at human TLR4 expressed in HEK cells assessed as increase in IL-8 production at 25 to 100 nM incubated for 24 hrs by ELISA; type: cell-based; conditions: HEK293
# Chain of Toll-like receptor 4 (Homo sapiens) (O00206 whole entry): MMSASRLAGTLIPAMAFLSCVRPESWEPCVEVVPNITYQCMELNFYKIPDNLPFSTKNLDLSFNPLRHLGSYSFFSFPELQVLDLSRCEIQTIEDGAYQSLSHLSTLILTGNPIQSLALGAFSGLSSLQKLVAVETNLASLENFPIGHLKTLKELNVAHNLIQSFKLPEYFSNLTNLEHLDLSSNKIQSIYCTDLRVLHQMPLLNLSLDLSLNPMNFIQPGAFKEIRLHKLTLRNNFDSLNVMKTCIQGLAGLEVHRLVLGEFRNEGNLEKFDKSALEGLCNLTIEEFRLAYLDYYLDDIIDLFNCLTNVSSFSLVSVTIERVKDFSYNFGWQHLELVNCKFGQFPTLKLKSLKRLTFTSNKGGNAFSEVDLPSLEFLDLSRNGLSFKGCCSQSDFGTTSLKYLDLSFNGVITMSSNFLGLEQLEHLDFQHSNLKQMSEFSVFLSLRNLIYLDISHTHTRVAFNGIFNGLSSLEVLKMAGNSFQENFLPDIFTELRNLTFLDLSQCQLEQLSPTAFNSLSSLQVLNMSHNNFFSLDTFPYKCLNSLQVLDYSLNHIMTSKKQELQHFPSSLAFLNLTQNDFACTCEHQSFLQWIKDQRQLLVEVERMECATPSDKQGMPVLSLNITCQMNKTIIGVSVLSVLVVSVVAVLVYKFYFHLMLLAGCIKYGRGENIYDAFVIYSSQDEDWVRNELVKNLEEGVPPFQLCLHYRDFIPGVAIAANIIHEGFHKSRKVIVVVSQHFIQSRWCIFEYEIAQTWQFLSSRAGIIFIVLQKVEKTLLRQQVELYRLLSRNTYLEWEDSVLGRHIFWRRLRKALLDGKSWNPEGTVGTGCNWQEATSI
# [4] = Aqueous solubility of compound; type: physicochemical; conditions: buffer
# [5] = Drug uptake in H-2b harboring B6 mouse DC at 1 uM after 15 mins by confocal microscopic analysis; type: ADME; conditions: in vitro, 0.25 h
# Outline: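 Dendritic cells were exposed to conjugate for 15 min. Uptake and intracellular localisation were imaged by confocal laser scanning microscopy. Images are representative of multiple cells in at least 3 experiments.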
# [6] = target: Toll-like receptor 2 (Homo sapiens) (UniProt O60603); assay: Agonist activity at human TLR2 expressed in HEK cells assessed as increase in IL-8 production at 100 ng/ml incubated for 24 hrs by ELISA; type: cell-based; conditions: HEK293; outline: as §1
Activity [1],Activity [2],Activity [3],solubility [4],Drug uptake [5],Activity [6],SMILES
Active,Active,inactive,–,–,–,CCCCCCCCCCCCCCCC(=O)N[C@@H](CSC[C@@H](COC(=O)CCCCCCCCCCCCCCC)OC(=O)CCCCCCCCCCCCCCC)C(=O)N[C@@H](CO)C(=O)N[C@@H](CCCCN)C(=O)N[C@@H](CCCCN)C(=O)N[C@@H](CCCCN)C(=O)N[C@@H](CCCCN)C(=O)N[C@@H](CC(=O)O)C(=O)N[C@@H](CCC(=O)O)C(=O)N[C@H](C(=O)N[C@@H](CO)C(=O)NCC(=O)N[C@@H](CC(C)C)C(=O)N[C@@H](CCC(=O)O)C(=O)N[C@@H](CCC(N)=O)C(=O)N[C@@H](CC(C)C)C(=O)N[C@@H](CCC(=O)O)C(=O)N[C@@H](CO)C(=O)N[C@H](C(=O)N[C@H](C(=O)N[C@@H](CC(N)=O)C(=O)N[C@@H](Cc1ccccc1)C(=O)N[C@H](CCC(=O)O)C(=O)N[C@@H](CCCCn1nnc2c1CC[C@H]1[C@@H](CC2)[C@H]1COC(=O)NCCOCCOCCNC(=O)CCCC[N+]1=C(/C=C/C=C/C=C2\N(C)c3ccccc3C2(C)C)C(C)(C)c2ccccc21)C(=O)N[C@H](CC(C)C)C(=O)O)[C@H](C)CC)[C@H](C)CC)C(C)C
inactive,–,–,Insoluble,–,–,CCCCCCCCCCCCCCCC(=O)N[C@H](CSC[C@@H](COC(=O)CCCCCCCCCCCCCCC)OC(=O)CCCCCCCCCCCCCCC)C(=O)N[C@H](CO)C(=O)N[C@H](CCCCN)C(=O)N[C@H](CCCCN)C(=O)N[C@H](CCCCN)C(=O)N[C@H](CCCCN)C(=O)N[C@H](CC(=O)O)C(=O)N[C@H](CCC(=O)O)C(=O)N[C@@H](C(=O)N[C@H](CO)C(=O)NCC(=O)N[C@H](CC(C)C)C(=O)N[C@H](CCC(=O)O)C(=O)N[C@H](CCC(N)=O)C(=O)N[C@H](CC(C)C)C(=O)N[C@H](CCC(=O)O)C(=O)N[C@H](CO)C(=O)N[C@@H](C(=O)N[C@@H](C(=O)N[C@H](CC(N)=O)C(=O)N[C@H](Cc1ccccc1)C(=O)N[C@@H](CCC(=O)O)C(=O)N[C@H](CCCCn1nnc2c1CC[C@@H]1[C@H](CC2)[C@@H]1COC(=O)NCCOCCOCCNC(=O)c1ccc(-c2c3ccc(=[N+](C)C)cc-3oc3cc(N(C)C)ccc23)c(C(=O)[O-])c1)C(=O)N[C@@H](CC(C)C)C(=O)O)[C@@H](C)CC)[C@@H](C)CC)C(C)C
inactive,inactive,inactive,–,–,–,CCCCCCCCCCCCCCCC(=O)N[C@@H](CSC[C@H](COC(=O)CCCCCCCCCCCCCCC)OC(=O)CCCCCCCCCCCCCCC)C(=O)N[C@@H](CO)C(=O)N[C@@H](CCCCN)C(=O)N[C@@H](CCCCN)C(=O)N[C@@H](CCCCN)C(=O)N[C@@H](CCCCN)C(=O)N[C@@H](CC(=O)O)C(=O)N[C@@H](CCC(=O)O)C(=O)N[C@H](C(=O)N[C@@H](CO)C(=O)NCC(=O)N[C@@H](CC(C)C)C(=O)N[C@@H](CCC(=O)O)C(=O)N[C@@H](CCC(N)=O)C(=O)N[C@@H](CC(C)C)C(=O)N[C@@H](CCC(=O)O)C(=O)N[C@@H](CO)C(=O)N[C@H](C(=O)N[C@H](C(=O)N[C@@H](CC(N)=O)C(=O)N[C@@H](Cc1ccccc1)C(=O)N[C@@H](CCC(=O)O)C(=O)N[C@@H](CCCCN)C(=O)N[C@@H](CC(C)C)C(=O)O)[C@@H](C)CC)[C@@H](C)CC)C(C)C (Palmitoyl-C(X1)SKKKKDEVSGLEQLESIINFEKL-OH)
Active,–,–,Insoluble,–,–,CCCCCCCCCCCCCCCC(=O)N[C@H](CSC[C@H](COC(=O)CCCCCCCCCCCCCCC)OC(=O)CCCCCCCCCCCCCCC)C(=O)N[C@H](CO)C(=O)N[C@H](CCCCN)C(=O)N[C@H](CCCCN)C(=O)N[C@H](CCCCN)C(=O)N[C@H](CCCCN)C(=O)N[C@H](CC(=O)O)C(=O)N[C@H](CCC(=O)O)C(=O)N[C@@H](C(=O)N[C@H](CO)C(=O)NCC(=O)N[C@H](CC(C)C)C(=O)N[C@H](CCC(=O)O)C(=O)N[C@H](CCC(N)=O)C(=O)N[C@H](CC(C)C)C(=O)N[C@H](CCC(=O)O)C(=O)N[C@H](CO)C(=O)N[C@@H](C(=O)N[C@@H](C(=O)N[C@H](CC(N)=O)C(=O)N[C@H](Cc1ccccc1)C(=O)N[C@@H](CCC(=O)O)C(=O)N[C@H](CCCCn1nnc2c1CC[C@@H]1[C@H](CC2)[C@@H]1COC(=O)NCCOCCOCCNC(=O)c1ccc(-c2c3ccc(=[N+](C)C)cc-3oc3cc(N(C)C)ccc23)c(C(=O)[O-])c1)C(=O)N[C@@H](CC(C)C)C(=O)O)[C@@H](C)CC)[C@@H](C)CC)C(C)C
inactive,inactive,inactive,–,–,–,CCCCCCCCCCCCCCCC(=O)N[C@@H](CSC[C@H](COC(=O)CCCCCCCCCCCCCCC)OC(=O)CCCCCCCCCCCCCCC)C(=O)N[C@@H](CO)C(=O)N[C@@H](CCCCN)C(=O)N[C@@H](CCCCN)C(=O)N[C@@H](CCCCN)C(=O)N[C@@H](CCCCN)C(=O)N[C@@H](CC(=O)O)C(=O)N[C@@H](CCC(=O)O)C(=O)N[C@H](C(=O)N[C@@H](CO)C(=O)NCC(=O)N[C@@H](CC(C)C)C(=O)N[C@@H](CCC(=O)O)C(=O)N[C@@H](CCC(N)=O)C(=O)N[C@@H](CC(C)C)C(=O)N[C@@H](CCC(=O)O)C(=O)N[C@@H](CO)C(=O)N[C@H](C(=O)N[C@H](C(=O)N[C@@H](CC(N)=O)C(=O)N[C@@H](Cc1ccccc1)C(=O)N[C@H](CCC(=O)O)C(=O)N[C@@H](CCCCn1nnc2c1CC[C@H]1[C@@H](CC2)[C@H]1COC(=O)NCCOCCOCCNC(=O)CCCC[N+]1=C(/C=C/C=C/C=C2\N(C)c3ccccc3C2(C)C)C(C)(C)c2ccccc21)C(=O)N[C@H](CC(C)C)C(=O)O)[C@H](C)CC)[C@H](C)CC)C(C)C
–,–,–,–,Active,–,CCCCCCCCCCCCCCCC(=O)N[C@@H](CSC[C@H](COC(=O)CCCCCCCCCCCCCCC)OC(=O)CCCCCCCCCCCCCCC)C(=O)N[C@@H](CO)C(=O)N[C@@H](CCCCN)C(=O)N[C@@H](CCCCN)C(=O)N[C@@H](CCCCN)C(=O)N[C@@H](CCCCN)C(=O)N[C@@H](CC(=O)O)C(=O)N[C@@H](CCC(=O)O)C(=O)N[C@H](C(=O)N[C@@H](CO)C(=O)NCC(=O)N[C@@H](CC(C)C)C(=O)N[C@@H](CCC(=O)O)C(=O)N[C@@H](CCC(N)=O)C(=O)N[C@@H](CC(C)C)C(=O)N[C@@H](CCC(=O)O)C(=O)N[C@@H](CO)C(=O)N[C@H](C(=O)N[C@H](C(=O)N[C@@H](CC(N)=O)C(=O)N[C@@H](Cc1ccccc1)C(=O)N[C@@H](CCC(=O)O)C(=O)N[C@@H](CCCCn1nnc2c1CC[C@H]1[C@@H](CC2)[C@H]1COC(=O)NCCOCCOCCNC(=O)CCCC[N+]1=C(/C=C/C=C/C=C2\N(C)c3ccccc3C2(C)C)C(C)(C)c2ccccc21)C(=O)N[C@@H](CC(C)C)C(=O)O)[C@@H](C)CC)[C@@H](C)CC)C(C)C
–,–,–,–,–,Active,"CCCCCCCCCCCCCCCC(=O)N[C@@H](CSC[C@@H](COC(=O)CCCCCCCCCCCCCCC)OC(=O)CCCCCCCCCCCCCCC)C(=O)N[C@@H](CO)C(=O)N[C@@H](CCCCN)C(=O)N[C@@H](CCCCN)C(=O)N[C@@H](CCCCN)C(=O)N[C@@H](CCCCN)C(=O)O (Palmitoyl-C(Propyl(2R-PamO,3-PamO))SKKKK-OH)"
Active,Active,inactive,–,–,–,"CCCCCCCCCCCCCCCC(=O)N[C@@H](CSC[C@@H](COC(=O)CCCCCCCCCCCCCCC)OC(=O)CCCCCCCCCCCCCCC)C(=O)N[C@@H](CO)C(=O)N[C@@H](CCCCN)C(=O)N[C@@H](CCCCN)C(=O)N[C@@H](CCCCN)C(=O)N[C@@H](CCCCN)C(=O)N[C@@H](CC(=O)O)C(=O)N[C@@H](CCC(=O)O)C(=O)N[C@H](C(=O)N[C@@H](CO)C(=O)NCC(=O)N[C@@H](CC(C)C)C(=O)N[C@@H](CCC(=O)O)C(=O)N[C@@H](CCC(N)=O)C(=O)N[C@@H](CC(C)C)C(=O)N[C@@H](CCC(=O)O)C(=O)N[C@@H](CO)C(=O)N[C@H](C(=O)N[C@H](C(=O)N[C@@H](CC(N)=O)C(=O)N[C@@H](Cc1ccccc1)C(=O)N[C@@H](CCC(=O)O)C(=O)N[C@@H](CCCCN)C(=O)N[C@@H](CC(C)C)C(=O)O)[C@@H](C)CC)[C@@H](C)CC)C(C)C (Palmitoyl-C(Propyl(2R-PamO,3-PamO))SKKKKDEVSGLEQLESIINFEKL-OH)"
–,–,–,–,Active,–,CCCCCCCCCCCCCCCC(=O)N[C@@H](CSC[C@@H](COC(=O)CCCCCCCCCCCCCCC)OC(=O)CCCCCCCCCCCCCCC)C(=O)N[C@@H](CO)C(=O)N[C@@H](CCCCN)C(=O)N[C@@H](CCCCN)C(=O)N[C@@H](CCCCN)C(=O)N[C@@H](CCCCN)C(=O)N[C@@H](CC(=O)O)C(=O)N[C@@H](CCC(=O)O)C(=O)N[C@H](C(=O)N[C@@H](CO)C(=O)NCC(=O)N[C@@H](CC(C)C)C(=O)N[C@@H](CCC(=O)O)C(=O)N[C@@H](CCC(N)=O)C(=O)N[C@@H](CC(C)C)C(=O)N[C@@H](CCC(=O)O)C(=O)N[C@@H](CO)C(=O)N[C@H](C(=O)N[C@H](C(=O)N[C@@H](CC(N)=O)C(=O)N[C@@H](Cc1ccccc1)C(=O)N[C@@H](CCC(=O)O)C(=O)N[C@@H](CCCCn1nnc2c1CC[C@H]1[C@@H](CC2)[C@H]1COC(=O)NCCOCCOCCNC(=O)CCCC[N+]1=C(/C=C/C=C/C=C2\N(C)c3ccccc3C2(C)C)C(C)(C)c2ccccc21)C(=O)N[C@@H](CC(C)C)C(=O)O)[C@@H](C)CC)[C@@H](C)CC)C(C)C
